Ecoli tolC – growth inhibitors of E. coli BW25113 tolC mutant; OD615; growth inhibition, % at 10 µM (by protocol); 2.2% of 65,000 active; AID 573;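 active means growth inhibition at or above a cutoff equal to the mean over every tested compound plus 3 SD, cut at about 60% in these data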;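 further: growth measured after 20 h incubation at 37 °C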
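Test system: tolC-deleted E. coli BW25113; medium: LB with kanamycin 50 µg/mL; compound: single-point testing at 10 µM; incubation: 20 h compound exposure of bacteria at 37 °C; signal: OD at 615 nm; evaluation: growth inhibition in percent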
PostGolgi ctrl – inhibits growth of the yeast control strain. 5% of 98,000 active. efflux-deficient yeast background strain, growth absorbance A615, 16 h. AID 738. inhibition, % at 10 µM
PostGolgi yeast – growth inhibition of a yeast mutant, post-Golgi transport screen. 0.9% of 98,000 active. post-Golgi transport phenotypic cell assay. inhibition, % at 10 µM;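 further: yeast cells grown in 1536-well plates; yeast grown about 18 h at 30C before absorbance read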
HePTP inhibitor – blocks human HePTP tyrosine phosphatase. P35236. 0.64% of 110,000 active. AID 521. recombinant HePTP phosphatase activity, OD absorbance. inhibition, % at 20 µM; in the data active means inhibition above about 50%;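 further: plate controls were vehicle for no effect and reference inhibitor for full effect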
PLAP activator – activators of human placental alkaline phosphatase; P05187; purified PLAP enzyme, luminescent substrate read-out; stronger effect = higher value; activation fold at 20 µM; 1.2% of 96,000 active; in the data active means activation fold above about 2
Target sequence (P05187 whole entry, looked up): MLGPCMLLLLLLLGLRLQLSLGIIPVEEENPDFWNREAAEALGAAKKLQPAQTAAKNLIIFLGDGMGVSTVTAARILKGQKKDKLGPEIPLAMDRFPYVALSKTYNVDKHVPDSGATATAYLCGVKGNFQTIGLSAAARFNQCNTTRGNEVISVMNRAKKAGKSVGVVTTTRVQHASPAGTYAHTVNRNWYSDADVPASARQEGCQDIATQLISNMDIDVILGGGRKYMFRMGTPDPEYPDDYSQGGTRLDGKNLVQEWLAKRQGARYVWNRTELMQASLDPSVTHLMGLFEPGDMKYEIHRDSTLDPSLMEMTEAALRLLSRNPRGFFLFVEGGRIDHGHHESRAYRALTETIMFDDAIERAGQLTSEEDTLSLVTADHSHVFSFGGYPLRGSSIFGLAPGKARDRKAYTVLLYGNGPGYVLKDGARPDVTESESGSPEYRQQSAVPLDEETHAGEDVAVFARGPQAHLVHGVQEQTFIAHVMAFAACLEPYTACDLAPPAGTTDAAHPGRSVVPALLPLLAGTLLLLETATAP
E coli WT exp – blocks growth of wild type E. coli BW25113; OD600 absorbance; growth inhibition, % at 100 µM; 0.15% of 98,000 active;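 active means growth inhibition above about 50% at one test dose, limit read from the data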;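 further: growth measured after 20 h incubation at 37 °C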
The depositor's hits bear a star; nt = no result given. Compounds with a hit are over-represented: about 5.4% of the library has one in this group of screens. Unless noted, no stated cut-off is given here; in the data, active means inhibition above about 30%; inactive means the rest.

SMILES | Ecoli tolC | PostGolgi ctrl | PostGolgi yeast | HePTP inhibitor | PLAP activator | E coli WT exp
CC(C)(C)c1ccc(Cn2nnc3c(=O)[nH]c(C4CCCN(C(=O)Cc5cccs5)C4)nc32)cc1 (stereo not drawn) | 87.7* | 10.9 | -4.9 | 4.9 | 1.4 | -4.0
COc1ccc(-n2c(C)c(C(C)=O)c3cc(O)ccc32)cc1 | 5.1 | 31.8* | -1.2 | 7.6 | 1 | -16.0
COc1cc(C(=O)Nc2ccc(S(=O)(=O)NC(C)(C)C)cc2)cc(OC)c1OC | nt | 4.6 | -13.6 | nt | 0.8 | 23.0
O=C(/C=C/c1ccco1)Nc1ccc(-c2nc3ccccc3s2)c(O)c1 | nt | nt | nt | 104.0* | nt | nt
Cc1ccc(N(Cc2ccc([N+](=O)[O-])cc2)C(=O)c2ccco2)cc1 | nt | 34.6* | 11.9 | nt | 1 | -12.0
CCOc1ccc(S(=O)(=O)Nc2ccccc2C(=O)Nc2ccccc2N2CCOCC2)cc1 | 27.0 | 34.2* | 3.1 | 8.1 | 1.4 | -8.0
O=C(CN1C(=O)COc2ccc(Cl)cc21)N1CCc2ccccc21 | -12.9 | 18.5 | 3.6 | 16.0 | 0.8 | -9.0
CC1CN=C(c2cccn2Cc2ccc(F)cc2Cl)O1 (stereo not drawn) | 1.8 | 32.0* | 11.2 | 2.9 | 1.2 | 6.0
CCOc1cc(/C=C2\Sc3ccccc3C2=O)ccc1OCc1ccc([N+](=O)[O-])cc1 | nt | nt | nt | 6.4 | nt | nt
Cc1ccc(Sc2nnc(Cc3ccccc3)c3ccccc23)cc1 | nt | 33.8* | 8.7 | nt | 0.9 | -6.0
CCOc1ccc(-n2cnnn2)cc1S(=O)(=O)N1CCCCC1 | -1.6 | 9.1 | -4.3 | 8.9 | 1.1 | -5.0
Cc1cccc(/C=c2\s/c(=C\C(=O)C(C)(C)C)[nH]c2=O)c1 | nt | 35.7* | -4.5 | nt | 1.1 | -10.0
O=C1NC(=S)NC(=O)C1=Cc1ccc(OCc2ccc3ccccc3c2)c(Br)c1 | nt | nt | nt | 52.3* | nt | nt
O=C(CSc1nnc2scc(-c3ccc(Cl)cc3)n12)NCc1ccc2c(c1)OCO2 | 8.1 | -10.8 | 8.0 | -3.7 | 0.9 | -9.0
COc1ccc(C2/C(=C(/O)c3ccccc3)C(=O)C(=O)N2CC2CCCO2)cc1 (stereo not drawn) | nt | nt | nt | 7.9 | nt | nt
Cc1ccc(OCC(=O)NNC(=O)C2CCN(c3nccc(C)n3)CC2)cc1 | nt | 2.3 | 0.5 | nt | 2.5* | 0.0
Cc1ccccc1NS(=O)(=O)c1ccc(NC(=O)CSCc2ccc(Br)cc2)cc1 | nt | 91.5* | 96.0* | nt | 0.9 | -15.0
COc1ccccc1-c1nc(C#N)c(N2CCN(c3ccccc3)CC2)o1 | 20.3 | 26.3 | 3.5 | 3.7 | 1 | -10.0
COc1ccc(N2CCN(c3nc(Nc4ccc(F)cc4)nc(OC)n3)CC2)cc1 | nt | -10.3 | -3.6 | nt | 1 | 0.0
COc1ccc(OC)c(CNC(=O)CCNC(=O)Cn2ccc3ccccc3c2=O)c1 | -18.7 | 0.6 | 2.3 | 8.3 | 1.1 | -8.0
C=CCc1ccccc1OCC(O)CN1CCN(C(=O)OCC)CC1 (stereo not drawn) | -3.5 | -2.1 | -9.6 | 7.4 | 1.5 | -3.0
CCCCC(C(=O)NC(C)(C)C)N(Cc1ccco1)C(=O)c1snc(C(N)=O)c1N (stereo not drawn) | nt | 6.8 | -1.3 | nt | 1.5 | 7.0
COCCCN1C(=O)C(=O)/C(=C(/O)c2ccc(OC)cc2)C1c1cccc(OC)c1 (stereo not drawn) | 23.2 | 34.6* | 5.1 | 2.8 | 1 | -2.0
O=C(c1ccco1)N1CCN(S(=O)(=O)c2cccc3nsnc23)CC1 | -8.8 | 19.4 | -0.9 | -1.7 | 1.1 | -3.0
Fc1cccc(-c2cc3nc4c(c(NCc5ccco5)n3n2)CCCC4)c1 | nt | 49.4* | 3.1 | nt | 1 | -6.0
SMILES | Ecoli tolC | PostGolgi ctrl | PostGolgi yeast | HePTP inhibitor | PLAP activator | E coli WT exp
O=C1OC(c2ccccc2)=C/C1=C/c1ccc(-c2ccc([N+](=O)[O-])cc2Br)o1 | nt | nt | nt | 104.2* | nt | nt
O=C(O)c1cc(O)c2ccccc2c1O | nt | nt | nt | -4.1 | nt | nt
Cc1cc(Br)ccc1NC(=O)CNC(=O)CSc1n[nH]c(N)n1 | -16.3 | 13.5 | -6.9 | 6.0 | 1.9 | 4.0
Cc1ccc(N2C(=O)CC(Cn3nc(C)cc3C)C2=O)cc1 (stereo not drawn) | 1.2 | 7.1 | 5.6 | 9.2 | 0.9 | 4.0
O=C(CSc1nnc(-c2ccccc2)n1Cc1ccco1)Nc1ccc2c(c1)OCCO2 | 16.6 | -3.5 | 10.1 | 16.5 | 1.2 | 6.0
COc1ccc(NC(=O)COc2ccc(C(C)(C)c3ccccc3)cc2)c(OC)c1 | nt | nt | nt | 102.3* | nt | nt
